A short description of assay [1]: inhibitors of TNFa-induced NFkB p65 translocation, primary screen, imaging, HUVEC, MLSMR starter and 10KST1 sets (AID 438;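 active = inhibition above 20% together with a positive visual image hit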;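 note: compound added about 3h40 before a 20 min TNFalpha stimulation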;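 for inhibition: signal is the nuclear over cytoplasmic p65 intensity ratio per well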). Conditions: HUVEC TNFa-induced p65 nuclear translocation; cell count: measured here: nuclei count (cytotoxicity indicator), at 2.08 µM; inhibition: at 2 µM, stronger effect = higher value, 0% TNFa-plus-vehicle, 100% no-TNFa wells.
The nature of assay [2]: inhibitors of mutant huntingtin aggregation, primary screen, imaging, exon1htt(103Q)mCFP cells, high-content imaging (AID 483;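 active = visual image review flags a hit and inhibition of aggregation exceeds 20%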;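 note: compound exposure lasted 3 days before fixation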;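 for nuclei count: percent of the per-plate median nuclei count of sample wells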). Conditions: exon1htt(103Q)mCFP cell line, aggregate imaging, at 2 µM; inhibition of aggregation: stronger effect = higher value; nuclei count: measured here: cell count, toxicity.
The nature of assay [3]: inhibitors of E-selectin induction by TNFa, primary screen, imaging, HUVEC, immunofluorescence, MLSMR starter and 10KST1 sets (AID 487;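 active = visually confirmed hit in the image check and inhibition above 20%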;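 for inhibition: signal is fraction of cell area covered by stained E-selectin grains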;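 for nuclei count: 100% = median nuclei count of all wells on the same plate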). Conditions: HUVEC TNFalpha-induced E-selectin immunofluorescence imaging, at 2 µM; inhibition: stronger effect = higher value; nuclei count: measured here: cell number, toxicity.
The target of assay [4] is Voltage-gated potassium channel subunit beta-2 (Rattus norvegicus) (UniProt P62483). The experiment in a line: KvBeta enzyme negative modulators, primary screen, biochemical, NADPH fluorescence (AID 622;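 active = fluorescence slope higher than the sample average by over 3 SD, cut at about -0.22 in these data, passing the limit was not always enough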;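 note: slope of raw intensity against log time taken from 70 to 1610 s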). Conditions: recombinant KvBeta, 4-cyanobenzaldehyde reduction, at 10 µM, stronger effect = higher value.
Chain of Voltage-gated potassium channel subunit beta-2 (Rattus norvegicus) (P62483 whole entry, looked up): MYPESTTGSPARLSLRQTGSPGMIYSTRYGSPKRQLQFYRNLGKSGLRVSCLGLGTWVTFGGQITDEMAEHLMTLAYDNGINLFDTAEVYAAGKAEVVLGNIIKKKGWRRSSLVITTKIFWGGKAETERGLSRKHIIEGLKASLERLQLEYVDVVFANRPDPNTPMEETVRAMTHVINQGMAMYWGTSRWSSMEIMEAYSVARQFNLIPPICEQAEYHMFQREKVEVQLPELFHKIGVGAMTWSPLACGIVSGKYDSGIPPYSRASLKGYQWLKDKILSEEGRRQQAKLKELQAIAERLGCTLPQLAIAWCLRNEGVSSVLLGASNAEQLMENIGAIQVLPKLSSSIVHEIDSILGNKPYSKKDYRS
Assay [5] shares this target. The experiment in a line: KvBeta positive modulators, primary screen, biochemical, NADPH fluorescence (AID 623;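 active = NADPH fluorescence slope more negative than the mean of all samples by about 3 SD, 99.7% confidence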;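 note: fluorescence intensity change per second fitted from 20 to 320 s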). Conditions: Recombinant KvBeta, NADPH fluorescence decrease slope, 10 min; at 10 µM; stronger effect = lower value.
Assay [6] concerns the target Alpha-2C adrenergic receptor (Homo sapiens) (UniProt P18825). The experiment in a line: modulators of alpha2C/GIRK thallium flux, primary screen, cell-based, HEK293 alpha2C/GIRK1/2 (AID 624;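 active = fluorescence slope after compound addition differing from the mean of all screened samples at 99.7% confidence, in either direction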;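 note: slope of fluorescence ratio to pre-addition baseline per second over 15 to 24 s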). Conditions: thallium flux BTC fluorescence, at 10 µM, actives lie on both sides.
A short description of assay [7]: inhibitors of larval lipid processing in zebrafish, primary screen, whole organism, PED6 fluorescence, gall bladder and intestine (AID 686;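 active = a full or partial loss of lipid-probe fluorescence in the fish gall bladder, intestine or both, judged by eye; inactive = no fluorescence loss, or compound toxic to the fish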;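 note: larvae 5 to 7 days old with five fish per well; signal comes from phospholipase A2 cleavage of quenched PED6 carried via bile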). Conditions: Zebrafish larvae PED6 lipid processing, fluorescence scoring; screened at 20 µM (by protocol). The method, boiled down: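 System: live zebrafish larvae aged 5-7 days, whole organism; measure: graded gall bladder and intestinal fluorescence inhibition per well; incubation: overnight exposure; reagent: ingested quenched lipid PED6 at 100 nM; signal: By-eye fluorescence microscopy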

Assay [8] can be described thus: inhibitors of Sendai virus-induced IRF3 signaling, primary screen, TLR/RLR signaling modifier project, cell-based, Sendai virus stimulus, luciferase, 10K MLSCN set (AID 602276;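 active = inhibition at or above 50% at 10 µM; inactive = inhibition below 50%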;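 note: firefly luciferase from ISG56 promoter only with Renilla not read in this screen; 0% = Sendai virus plus DMSO and 100% = medium plus DMSO without virus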). Conditions: HEK293 RL24 IRF3 luciferase reporter, at 10 µM, stronger effect = higher value.
Assay [9] in a line: inhibitors of poly I:C-induced TLR3 signaling, primary screen, cell-based, poly I:C stimulus, luciferase, 10K MLSCN set (AID 602277). Conditions: HEK293-TLR3 RL24 IRF3 luciferase reporter, at 10 µM, stronger effect = higher value. (Reporter assays use an easily measured gene product as a stand-in for the process of interest.)

Activity calls are given as the source filed them.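 Rule for the calls, unless noted: active = inhibition of the reporter signal at or above 50%; inactive = inhibition below 50%.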

Chain of Alpha-2C adrenergic receptor (Homo sapiens) (P18825 whole entry, looked up): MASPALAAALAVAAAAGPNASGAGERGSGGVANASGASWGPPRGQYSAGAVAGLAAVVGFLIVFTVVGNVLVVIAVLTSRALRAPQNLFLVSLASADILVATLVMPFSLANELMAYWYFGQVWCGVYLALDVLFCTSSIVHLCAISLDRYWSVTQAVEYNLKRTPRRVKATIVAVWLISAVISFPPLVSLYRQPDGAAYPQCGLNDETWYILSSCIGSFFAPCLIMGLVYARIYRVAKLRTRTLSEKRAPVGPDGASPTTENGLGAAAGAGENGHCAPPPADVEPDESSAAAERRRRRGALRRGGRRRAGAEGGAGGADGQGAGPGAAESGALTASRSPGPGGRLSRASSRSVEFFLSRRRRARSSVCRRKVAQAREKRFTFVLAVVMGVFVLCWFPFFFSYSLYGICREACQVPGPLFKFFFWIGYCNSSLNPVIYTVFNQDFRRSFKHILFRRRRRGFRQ

Regarding `COc1ccc(NC(=O)Cn2nnc(-c3ccccc3F)n2)cc1Cl`, the cell count in [1] worked out at 602. The inhibition – broadly, the drop in the measured response relative to a control, in per cent – in [1] is -9.3% (inactive); in assay [3], -59.1% (inactive); in assay [8], 7.23% (inactive); in [9], 38.7% (inactive). Further, the inhibition of aggregation in [2] is -0.1% (inactive). Besides, the values for the nuclei count in assay [2] and in assay [3] were 92.6% and 107%, respectively. In [4], the fluorescence slope was -0.382 (inactive). In addition, in assay [5], the NADPH fluorescence slope was 1.8e-05 (inactive). For the same compound, the slope in assay [6] is 0.00543 (inactive). The compound was classed as inactive in assay [7].

As for `CC1(C)C(c2cccs2)=[N+]([O-])C2(CCCCC/C2=N\O)N1O` (stereo unspecified), the cell count in [1] was 423. The inhibition in [1] is 0.5% (inactive); in [3] it was -97.1% (inactive); in assay [8], 15.7% (inactive); in assay [9] it was 15.3% (inactive). In assay [2], the inhibition of aggregation is 5.7% (inactive). Moreover, the figures for the nuclei count in assay [2] and in assay [3] were 91.7% and 112%, respectively. Besides, in assay [4], the fluorescence slope was -0.46 (inactive). The NADPH fluorescence slope in assay [5] was -4.9e-05 (inactive). For the same compound, the slope in assay [6] was 0.00609 (inactive). Moreover, the call in [7] was inactive.

With `Cc1cc(C)c(NC2=NCC(=O)N2C2CCCCC2)c(C)c1`, in assay [1], the cell count was found to be 638. In addition, the inhibition was -2.2% (inactive) in assay [1], -32.7% (inactive) in [3], -0.88% (inactive) in assay [8] and -0.177% (inactive) in assay [9]. For the same compound, the inhibition of aggregation in assay [2] is 5.3% (inactive). The nuclei count was determined as 122% in [2] and 114% in [3]. In addition, in [4], the fluorescence slope was -0.389 (inactive). Besides, the NADPH fluorescence slope in assay [5] was 1.7e-05 (inactive). In addition, the slope in assay [6] was 0.00607 (inactive). In addition, the outcome in [7] was inactive.

Regarding `COC(=O)CN(Cc1ccco1)S(=O)(=O)c1ccccc1`, the cell count in assay [1] came out at 554. Also, the inhibition is -13.3% (inactive) in assay [1], -9.7% (inactive) in assay [3], 7.73% (inactive) in [8] and 6.21% (inactive) in assay [9]. In addition, the inhibition of aggregation in assay [2] was -8.4% (inactive). For the same compound, the nuclei count is 111% in [2] and 112% in assay [3]. For the same compound, the fluorescence slope in assay [4] is -0.351 (inactive). For the same compound, the NADPH fluorescence slope in assay [5] was -5.1e-05 (inactive). The slope in assay [6] was 0.00494 (inactive). The outcome in assay [7] was inactive.

For the compound `C=CCC1(O)C(=O)Nc2ccccc21` (stereo unspecified), in [1], the cell count was 585. For the same compound, the inhibition is -13.3% (inactive) in assay [1], -66.6% (inactive) in [3], 16.6% (inactive) in [8] and 18.3% (inactive) in assay [9]. In [2], the inhibition of aggregation was -5.5% (inactive). The values for the nuclei count in [2] and in assay [3] were 106% and 115%, respectively. The fluorescence slope in assay [4] was -0.339 (inactive). Moreover, the NADPH fluorescence slope in assay [5] is -5.2e-05 (inactive). The slope in assay [6] is 0.00522 (inactive). Also, the call in assay [7] was inactive.

For `Cc1nc2ncnn2c(N2CCC(C(=O)NCC3CCCO3)CC2)c1Cc1ccccc1` (stereo unspecified), the cell count in assay [1] came to 642. Also, the inhibition in [1] was -10.1% (inactive); in assay [3], -143% (inactive); in [8], 8.8% (inactive); in assay [9] it was 19.2% (inactive). Also, in assay [2], the inhibition of aggregation was -26.5% (inactive). Besides, the values for the nuclei count in assay [2] and in assay [3] were 97% and 112%, respectively. Besides, the fluorescence slope in assay [4] was -0.407 (inactive). Further, in assay [5], the NADPH fluorescence slope was -2.8e-05 (inactive). The slope in assay [6] is 0.00509 (inactive). For the same compound, in assay [7], the compound was called inactive.

Regarding `Nc1ccc(S(=O)(=O)c2cccc(N)c2)cc1`, the cell count in assay [1] was determined as 655. The inhibition in [1] was -8.6% (inactive); in assay [3], -2.1% (inactive); in assay [8], 15.4% (inactive); in assay [9], 15.8% (inactive). For the same compound, in [2], the inhibition of aggregation was -8.8% (inactive). Also, the nuclei count in assay [2] was 81.5%; in assay [3], 108%. Further, the fluorescence slope in [4] is -0.435 (inactive). In assay [5], the NADPH fluorescence slope is -1.3e-05 (inactive). The slope in assay [6] was 0.00439 (inactive). The compound was called inactive in assay [7].

On to `COc1ccc(S(=O)(=O)Nc2ccc(Cl)cn2)c(C)c1C`, for which the cell count in [1] is 482. Also, the inhibition was -29.6% (inactive) in [1], -46.8% (inactive) in assay [3], 11.2% (inactive) in assay [8] and 1.09% (inactive) in assay [9]. Moreover, in [2], the inhibition of aggregation is -3.5% (inactive). Besides, the nuclei count came to 62% in assay [2] and 98.5% in assay [3]. The fluorescence slope in assay [4] is -0.387 (inactive). Also, the NADPH fluorescence slope in assay [5] is -4.6e-05 (inactive). The slope in assay [6] is 0.00866 (inactive). The outcome in assay [7] was inactive.

In the case of `COc1ccc(Cl)cc1N1CCN(CCNC(=O)Nc2ccccc2C)CC1`, in assay [1], the cell count amounted to 353. In addition, the inhibition in assay [1] was 0.6% (inactive); in assay [3], -3.8% (inactive); in assay [8], 21.9% (inactive); in [9], 8.13% (inactive). The inhibition of aggregation in assay [2] is -3.4% (inactive). Moreover, the nuclei count in assay [2] worked out at 108%; in assay [3] it was 111%. The fluorescence slope in assay [4] was -0.452 (inactive). Besides, the NADPH fluorescence slope in assay [5] was -1.3e-05 (inactive). Further, the slope in assay [6] is 0.00435 (inactive). In addition, in assay [7], the compound was called inactive.

In the case of `Cn1c(CSc2nc3ccccc3s2)nnc1SCC(=O)NCCN1CCOCC1`, the cell count in assay [1] was 487. In addition, the inhibition in assay [1] is 4.5% (inactive); in assay [3], -23% (inactive); in assay [8], -5.77% (inactive); in [9], 13.9% (inactive). Also, the inhibition of aggregation in [2] is -3.4% (inactive). Also, the nuclei count was found to be 94.1% in assay [2] and 125% in assay [3]. Besides, in assay [4], the fluorescence slope is -0.409 (inactive). In addition, the NADPH fluorescence slope in assay [5] is -8.1e-06 (inactive). Besides, in assay [6], the slope is 0.00477 (inactive). Besides, the outcome in assay [7] was inactive.

Consider `O=C(O)COc1cccc(NC(=O)C2CCCO2)c1` (stereo unspecified), for which, in assay [1], the cell count was 308. For the same compound, the inhibition in [1] was -7% (inactive); in assay [3] it was -14.3% (inactive); in assay [8], -6.85% (inactive); in assay [9], -4.06% (inactive). The inhibition of aggregation in assay [2] was 0.8% (inactive). Moreover, the nuclei count in [2] amounted to 97.2%; in [3], 90%. For the same compound, the fluorescence slope in [4] is -0.471 (inactive). In addition, the NADPH fluorescence slope in assay [5] is 1.1e-05 (inactive). For the same compound, the slope in [6] is 0.00558 (inactive). Besides, the call in [7] was inactive.

With `O=C(NCCCN1CCOCC1)c1cc(-c2ccc(Cl)cc2)on1`, in assay [1], the cell count was determined as 264. For the same compound, the inhibition in [1] is -1.8% (inactive); in assay [3] it was -8.4% (inactive); in assay [8], 6.84% (inactive); in [9], -3.16% (inactive). The inhibition of aggregation in [2] is -1.6% (inactive). The nuclei count in assay [2] amounted to 102%; in [3], 113%. Besides, the fluorescence slope in assay [4] was -0.294 (inactive). For the same compound, the NADPH fluorescence slope in assay [5] was 1.2e-05 (inactive). Further, the slope in assay [6] was 0.00493 (inactive). Moreover, the call in assay [7] was inactive.

In the case of `COc1cccc(CN2C(=O)C3(C(C#N)=C(N)OC4=C3C(=O)CCC4)c3ccccc32)c1` (stereo unspecified), in assay [1], the cell count came out at 352. The inhibition in assay [1] was -0.9% (inactive); in assay [3], -15.9% (inactive); in [8], 12.7% (inactive); in assay [9], 14.6% (inactive). The inhibition of aggregation in assay [2] was -11.5% (inactive). For the same compound, the nuclei count in assay [2] amounted to 94.1%; in assay [3] it was 77.7%. In assay [4], the fluorescence slope is -0.414 (inactive). For the same compound, the NADPH fluorescence slope in [5] is -5.5e-05 (inactive). The slope in assay [6] was 0.00531 (inactive). Also, the compound was classed as inactive in assay [7].

The record behind these values is PubChem BioAssay.
